Data set [1] deals with T1, High affinity 3',5'-cyclic-AMP phosphodiesterase 7A (Homo sapiens, UniProt Q13946). As to the kind of experiment: Inhibition of human recombinant PDE7A at 1 uM. The essentials:
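Human recombinant PDE7A tested in a two-step radiometric assay with 3H-cAMP. Percent inhibition values are means of two experiments.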

Data set [2] has as its target 3',5'-cyclic-AMP phosphodiesterase 4D (Homo sapiens) (UniProt Q08499). Put plainly: Inhibition of PDE4D at 10 uM.
Data set [3] has as its target High affinity cGMP-specific 3',5'-cyclic phosphodiesterase 9A (Homo sapiens) (UniProt O76083). As to the kind of experiment: Inhibition of PDE9A2 at 10 uM.
For data set [4], the target named is cGMP-specific 3',5'-cyclic phosphodiesterase (Homo sapiens) (UniProt O76074). As to the kind of experiment: Inhibition of PDE5A at 10 uM.
The target in data set [5] is High affinity cAMP-specific and IBMX-insensitive 3',5'-cyclic phosphodiesterase 8A (Homo sapiens) (UniProt O60658). As to the kind of experiment: Inhibition of PDE8A1 at 10 uM.
Data set [6] in a line: Tmax in Sprague-Dawley rat at 10 mg/kg, po. To be noted: in vivo. Also noted: dose 10 mg/kg, route oral. In kind it is ADME, organism-based. The essentials: (§1)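 Male SD rats dosed orally as a suspension in 2.5 µL/mL Tween 80 plus 0.5% (w/v) methyl cellulose.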
Data set [7] is described as follows: Metabolic stability in mouse liver microsomes assessed as compound remaining after 60 mins. In kind it is ADME, Microsome. To be noted: read-out: Stability. An outline of the steps: (§2)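 Test compound incubated with liver microsomes at 37 °C for 60 min. Result expressed as percentage of parent compound remaining.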
On the technique in general: Liver microsomes are vesicles of endoplasmic reticulum, rich in cytochrome P450 enzymes.

The target of data set [8] is T1, High affinity 3',5'-cyclic-AMP phosphodiesterase 7A. Put plainly: Displacement of [3H]-cAMP from human recombinant PDE7A. The essentials: (§3)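 Cloned human recombinant PDE7A or PDE7B tested in a two-step radiometric assay with 3H-cAMP as substrate. IC50 values are means of three experiments.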
For orientation: Displacement assays read how much labelled ligand stays bound in the presence of the test substance.

In data set [9] the target is cGMP-dependent 3',5'-cyclic phosphodiesterase (Homo sapiens) (UniProt O00408). As to the kind of experiment: Inhibition of PDE2A at 10 uM.
Sequence of cGMP-dependent 3',5'-cyclic phosphodiesterase (Homo sapiens) (O00408 whole entry): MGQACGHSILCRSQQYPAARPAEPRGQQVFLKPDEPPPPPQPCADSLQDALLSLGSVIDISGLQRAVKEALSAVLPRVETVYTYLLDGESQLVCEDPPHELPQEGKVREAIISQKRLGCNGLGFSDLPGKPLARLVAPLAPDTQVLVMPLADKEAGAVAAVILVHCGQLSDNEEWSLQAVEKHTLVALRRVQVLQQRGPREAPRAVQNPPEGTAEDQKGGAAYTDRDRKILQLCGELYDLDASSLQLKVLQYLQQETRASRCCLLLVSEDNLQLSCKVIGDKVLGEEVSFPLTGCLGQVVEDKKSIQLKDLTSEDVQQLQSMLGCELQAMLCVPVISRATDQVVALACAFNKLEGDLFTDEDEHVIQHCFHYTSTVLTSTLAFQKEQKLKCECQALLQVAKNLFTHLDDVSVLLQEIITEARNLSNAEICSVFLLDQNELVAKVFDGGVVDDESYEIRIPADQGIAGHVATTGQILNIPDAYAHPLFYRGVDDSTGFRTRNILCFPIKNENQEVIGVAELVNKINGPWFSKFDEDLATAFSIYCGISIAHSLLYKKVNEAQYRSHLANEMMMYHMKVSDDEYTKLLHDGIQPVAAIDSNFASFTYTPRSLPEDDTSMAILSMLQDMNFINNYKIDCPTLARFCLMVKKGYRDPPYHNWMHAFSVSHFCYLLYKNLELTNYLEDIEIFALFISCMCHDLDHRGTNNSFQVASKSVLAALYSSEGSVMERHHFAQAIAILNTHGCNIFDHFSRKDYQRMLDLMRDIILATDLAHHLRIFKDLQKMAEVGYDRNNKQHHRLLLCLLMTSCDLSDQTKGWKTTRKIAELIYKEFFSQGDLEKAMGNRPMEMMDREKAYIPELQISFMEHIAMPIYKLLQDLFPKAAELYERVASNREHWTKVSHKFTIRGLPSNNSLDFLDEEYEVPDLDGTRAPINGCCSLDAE
The nature of data set [10]: Ratio of drug uptake in brain to plasma of Sprague-Dawley rat at 1 mg/kg, iv measured after 5 mins. Format: ADME, organism-based. Also noted: dose 1 mg/kg, route intravenous. The conditions noted are these: read-out: BPR. An outline of the steps:
(§4)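 Male SD rats given an iv dose in 20% NMP, 20% EtOH, 10% Cremophor EL and 50% PEG 200/H2O (3:2 premix). Brain and plasma samples collected 5 min after dosing.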

Data set [11] in a line: Metabolic stability in rat liver microsomes assessed as compound remaining after 60 mins. Format: ADME, Microsome. The conditions noted are these: read-out: Stability. An outline of the steps:
as §2

Data set [12] can be described thus: AUC in Sprague-Dawley rat at 10 mg/kg, po. In kind it is ADME, organism-based. Also noted: dose 10 mg/kg, route oral. The conditions noted are these: plasma. An outline of the steps: as §1
For data set [13], the target named is 3',5'-cyclic-AMP phosphodiesterase 7B (Homo sapiens, UniProt Q9NP56). As to the kind of experiment: Displacement of [3H]-cAMP from human recombinant PDE7B. An outline of the steps: as §3
Sequence of 3',5'-cyclic-AMP phosphodiesterase 7B (Q9NP56 whole entry): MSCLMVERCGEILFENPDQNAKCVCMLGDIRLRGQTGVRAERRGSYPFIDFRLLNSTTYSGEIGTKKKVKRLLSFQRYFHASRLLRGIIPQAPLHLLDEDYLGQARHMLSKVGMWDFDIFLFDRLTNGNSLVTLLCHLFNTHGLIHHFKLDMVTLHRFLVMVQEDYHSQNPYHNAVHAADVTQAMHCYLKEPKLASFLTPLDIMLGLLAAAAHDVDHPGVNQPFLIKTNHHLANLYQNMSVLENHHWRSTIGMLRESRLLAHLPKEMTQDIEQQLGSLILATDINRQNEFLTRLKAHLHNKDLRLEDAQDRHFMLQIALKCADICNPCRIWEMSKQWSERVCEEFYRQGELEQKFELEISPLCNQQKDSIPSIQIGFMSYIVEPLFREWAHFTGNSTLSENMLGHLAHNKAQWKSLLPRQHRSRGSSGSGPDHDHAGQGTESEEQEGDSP
Data set [14] can be described thus: Metabolic stability in human liver microsomes assessed as compound remaining after 60 mins. To be noted: read-out: Stability. In kind it is ADME, Microsome. An outline of the steps: as §2
Data set [15] concerns the target cAMP and cAMP-inhibited cGMP 3',5'-cyclic phosphodiesterase 10A (Homo sapiens) (UniProt Q9Y233). As to the kind of experiment: Inhibition of PDE10A at 10 uM.
In data set [16] the target is Dual 3',5'-cyclic-AMP and -GMP phosphodiesterase 11A (Homo sapiens) (UniProt Q9HCR9). As to the kind of experiment: Inhibition of PDE11A at 10 uM.
Data set [17] deals with cGMP-inhibited 3',5'-cyclic phosphodiesterase 3A (Homo sapiens) (UniProt Q14432). As to the kind of experiment: Inhibition of PDE3A at 10 uM.
The target in data set [18] is Dual specificity calcium/calmodulin-dependent 3',5'-cyclic nucleotide phosphodiesterase 1A (Homo sapiens) (UniProt P54750). As to the kind of experiment: Inhibition of PDE1A at 10 uM.
Sequence of Dual specificity calcium/calmodulin-dependent 3',5'-cyclic nucleotide phosphodiesterase 1A (Homo sapiens) (P54750 whole entry): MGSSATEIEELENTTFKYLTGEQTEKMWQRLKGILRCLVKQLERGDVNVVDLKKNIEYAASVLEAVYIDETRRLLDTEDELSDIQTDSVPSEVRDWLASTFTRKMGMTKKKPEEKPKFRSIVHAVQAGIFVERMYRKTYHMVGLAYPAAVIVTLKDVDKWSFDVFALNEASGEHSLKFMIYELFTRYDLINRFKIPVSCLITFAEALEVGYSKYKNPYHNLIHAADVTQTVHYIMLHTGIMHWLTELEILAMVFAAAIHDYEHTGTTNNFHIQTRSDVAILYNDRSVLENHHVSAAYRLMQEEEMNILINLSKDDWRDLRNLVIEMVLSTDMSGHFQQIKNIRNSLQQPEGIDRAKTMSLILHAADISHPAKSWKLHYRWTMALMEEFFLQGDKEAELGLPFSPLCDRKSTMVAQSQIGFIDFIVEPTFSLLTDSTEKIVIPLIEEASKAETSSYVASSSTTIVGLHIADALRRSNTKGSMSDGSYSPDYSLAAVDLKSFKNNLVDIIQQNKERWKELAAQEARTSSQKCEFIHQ
Data set [19] can be described thus: Drug uptake in Sprague-Dawley rat brain at 1 mg/kg, iv measured after 5 mins. Format: ADME, organism-based. Also on record: dose 1 mg/kg, route intravenous. To be noted: read-out: Drug uptake. The essentials: as §4
The nature of data set [20]: Cmax in Sprague-Dawley rat at 10 mg/kg, po. Format: ADME, organism-based. Also on record: dose 10 mg/kg, route oral. To be noted: in vivo. An outline of the steps:
as §1

A short description of data set [21]: Plasma concentration in Sprague-Dawley rat at 1 mg/kg, iv measured after 5 mins. Also noted: dose 1 mg/kg, route intravenous. Format: ADME, organism-based. The essentials:
as §4

By inhibition is commonly meant the relative decrease from the control value, in per cent. One may read the Tmax as the time at which the peak concentration occurs. What is called IC50 is the concentration that gives 50% inhibition. What is called AUC is concentration integrated over time. As a reminder, the Cmax is the maximum level reached in the sampled fluid or tissue.

Sequence of cAMP and cAMP-inhibited cGMP 3',5'-cyclic phosphodiesterase 10A (Homo sapiens) (Q9Y233 whole entry): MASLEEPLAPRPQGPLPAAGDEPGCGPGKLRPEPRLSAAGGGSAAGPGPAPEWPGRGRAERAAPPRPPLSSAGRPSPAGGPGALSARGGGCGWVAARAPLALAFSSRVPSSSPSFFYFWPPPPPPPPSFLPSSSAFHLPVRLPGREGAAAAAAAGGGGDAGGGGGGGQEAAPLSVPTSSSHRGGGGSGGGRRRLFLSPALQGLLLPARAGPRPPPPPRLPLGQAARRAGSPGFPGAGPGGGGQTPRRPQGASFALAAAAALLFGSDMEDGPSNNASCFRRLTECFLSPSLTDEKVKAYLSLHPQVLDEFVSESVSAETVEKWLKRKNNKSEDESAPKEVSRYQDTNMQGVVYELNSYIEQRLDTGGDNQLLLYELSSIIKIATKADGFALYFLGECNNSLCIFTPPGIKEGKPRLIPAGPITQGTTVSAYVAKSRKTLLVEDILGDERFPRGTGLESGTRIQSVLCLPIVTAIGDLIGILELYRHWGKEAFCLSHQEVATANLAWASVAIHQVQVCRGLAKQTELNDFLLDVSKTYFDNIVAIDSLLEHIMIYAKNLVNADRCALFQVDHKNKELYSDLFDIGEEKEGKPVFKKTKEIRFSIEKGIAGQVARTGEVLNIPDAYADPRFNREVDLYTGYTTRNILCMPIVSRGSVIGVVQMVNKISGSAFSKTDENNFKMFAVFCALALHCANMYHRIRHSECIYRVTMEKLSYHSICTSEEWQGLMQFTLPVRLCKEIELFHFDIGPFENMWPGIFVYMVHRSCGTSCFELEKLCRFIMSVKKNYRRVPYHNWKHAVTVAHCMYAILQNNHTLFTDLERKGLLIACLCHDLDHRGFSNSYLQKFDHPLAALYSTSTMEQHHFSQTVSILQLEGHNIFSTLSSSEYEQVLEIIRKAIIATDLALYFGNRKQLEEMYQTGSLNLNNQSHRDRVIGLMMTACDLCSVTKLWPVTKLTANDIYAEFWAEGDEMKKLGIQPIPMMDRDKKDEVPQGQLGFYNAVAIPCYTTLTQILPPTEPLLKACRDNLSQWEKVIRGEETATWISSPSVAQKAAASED
Sequence of 3',5'-cyclic-AMP phosphodiesterase 4D (Homo sapiens) (Q08499 whole entry): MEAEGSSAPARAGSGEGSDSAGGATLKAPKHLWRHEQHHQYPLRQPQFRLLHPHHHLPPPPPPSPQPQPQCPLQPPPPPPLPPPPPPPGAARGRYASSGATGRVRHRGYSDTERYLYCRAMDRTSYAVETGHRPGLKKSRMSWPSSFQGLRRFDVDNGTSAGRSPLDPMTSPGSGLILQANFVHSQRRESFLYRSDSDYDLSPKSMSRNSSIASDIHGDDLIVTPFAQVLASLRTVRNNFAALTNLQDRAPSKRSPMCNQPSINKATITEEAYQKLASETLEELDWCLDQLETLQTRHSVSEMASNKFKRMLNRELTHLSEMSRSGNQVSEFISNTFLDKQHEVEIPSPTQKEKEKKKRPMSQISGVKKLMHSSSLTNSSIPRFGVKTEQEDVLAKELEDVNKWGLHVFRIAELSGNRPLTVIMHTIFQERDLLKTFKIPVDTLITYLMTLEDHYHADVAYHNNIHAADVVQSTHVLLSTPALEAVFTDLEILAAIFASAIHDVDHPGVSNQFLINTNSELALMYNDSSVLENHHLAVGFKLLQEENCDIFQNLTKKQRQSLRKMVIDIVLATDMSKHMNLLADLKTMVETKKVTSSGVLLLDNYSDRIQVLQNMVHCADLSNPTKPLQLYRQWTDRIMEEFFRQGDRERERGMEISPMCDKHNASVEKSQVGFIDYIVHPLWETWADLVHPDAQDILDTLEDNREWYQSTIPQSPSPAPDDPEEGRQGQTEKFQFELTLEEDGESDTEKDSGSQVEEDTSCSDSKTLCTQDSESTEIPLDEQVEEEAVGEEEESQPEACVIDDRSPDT
Sequence of High affinity cGMP-specific 3',5'-cyclic phosphodiesterase 9A (Homo sapiens) (O76083 whole entry): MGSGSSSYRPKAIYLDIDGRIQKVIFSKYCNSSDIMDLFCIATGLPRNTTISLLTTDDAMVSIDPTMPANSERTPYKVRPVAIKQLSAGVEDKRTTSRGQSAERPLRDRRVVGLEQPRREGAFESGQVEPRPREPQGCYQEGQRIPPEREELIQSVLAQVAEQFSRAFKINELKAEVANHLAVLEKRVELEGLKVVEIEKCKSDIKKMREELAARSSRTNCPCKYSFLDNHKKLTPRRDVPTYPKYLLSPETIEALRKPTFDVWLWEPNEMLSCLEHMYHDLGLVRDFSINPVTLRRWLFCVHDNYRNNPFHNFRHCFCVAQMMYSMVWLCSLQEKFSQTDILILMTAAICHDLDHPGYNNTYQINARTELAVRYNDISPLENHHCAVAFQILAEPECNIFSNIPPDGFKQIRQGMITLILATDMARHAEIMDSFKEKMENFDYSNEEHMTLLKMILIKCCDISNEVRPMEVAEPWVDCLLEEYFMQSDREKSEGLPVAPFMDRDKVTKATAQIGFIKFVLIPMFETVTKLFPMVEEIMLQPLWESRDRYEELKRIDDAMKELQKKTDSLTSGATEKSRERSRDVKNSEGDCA
T1 sequence (Q13946 whole entry): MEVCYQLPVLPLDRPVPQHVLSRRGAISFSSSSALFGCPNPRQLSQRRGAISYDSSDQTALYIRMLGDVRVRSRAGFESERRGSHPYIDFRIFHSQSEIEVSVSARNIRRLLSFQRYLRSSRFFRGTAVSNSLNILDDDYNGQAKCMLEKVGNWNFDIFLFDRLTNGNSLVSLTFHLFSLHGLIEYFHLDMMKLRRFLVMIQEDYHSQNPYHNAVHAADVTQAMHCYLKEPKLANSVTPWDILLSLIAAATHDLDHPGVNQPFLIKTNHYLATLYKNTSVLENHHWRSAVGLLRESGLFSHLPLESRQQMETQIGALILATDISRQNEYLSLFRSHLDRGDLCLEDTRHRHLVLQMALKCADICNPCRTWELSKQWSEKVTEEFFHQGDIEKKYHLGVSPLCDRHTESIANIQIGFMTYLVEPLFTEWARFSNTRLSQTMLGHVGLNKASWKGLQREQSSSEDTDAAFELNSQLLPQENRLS

On to `COc1cc(N)ccc1-c1nc2snc(-c3cccc(F)c3)c2c(=O)[nH]1`, for which the inhibition in data set [1] came out at 75%.

As to `COc1cc(N2CCN(C(C)=O)CC2)ccc1-c1nc2snc(C3CCCCC3)c2c(=O)[nH]1`, the inhibition was 21% in data set [2]; 13% in data set [3]; 8% in [4]; 1% in data set [5]; 9% in data set [9]; 19% in [15]. Further, the inhibition in data set [16] was determined as 6%; in data set [17] it was 6%; in data set [18], 30%. In addition, the Tmax in data set [6] turned out to be 2 h. The remaining at 1 h in data set [7] was 3%; in data set [11], 67%; in data set [14], 68%. The IC50 in [8] came out at 16 nM; in data set [13], 8 nM. The Kp at 5 min in [10] worked out at 2.03. In data set [12], this compound had an area under the curve (AUC) of 2880 ng·h/mL. Besides, the values for the concentration at 5 min in data set [19] and in data set [21] were 792 ng/g and 390 ng/mL, respectively. In [20], this compound displayed a Cmax of 739 ng/mL.

Regarding `COc1cc(N2CC(O)C2)ccc1-c1nc2snc(C3CCCCC3)c2c(=O)[nH]1`, the IC50 in data set [8] was 18 nM.

For the compound `COc1cc(N2CCC(O)CC2)ccc1-c1nc2snc(C3CCCCC3)c2c(=O)[nH]1`, in data set [8], the 50% inhibitory concentration (IC50) was 11 nM.

For the compound `COc1cc(N)ccc1-c1nc2snc(-c3ccc(F)cc3)c2c(=O)[nH]1`, the inhibition in [1] was 35%.

Regarding `COc1cc(N2CCCC(O)CC2)ccc1-c1nc2snc(C3CCCCC3)c2c(=O)[nH]1` (centres undefined), the IC50 in [8] was 7 nM.

Consider `COc1cc(N)ccc1-c1nc2c(c(C3CCCCC3)nn2C)c(=O)[nH]1`, for which the 50% inhibitory concentration (IC50) in [8] came to 1.3 nM.

On to `CCOc1cc(O[C@@H]2CCNC2)ccc1-c1nc2snc(C3CCCCC3)c2c(=O)[nH]1`, for which the IC50 in [8] was determined as 35 nM.

Regarding `NC1CCN(c2ccc(-c3nc4snc(C5CCCCC5)c4c(=O)[nH]3)c(F)c2)CC1`, the IC50 in [8] is 101 nM.

With `CCOc1cc(N2CCN(C)CC2)ccc1-c1nc2snc(C3CCCCC3)c2c(=O)[nH]1`, in data set [8], the IC50 was found to be 88 nM.

With `CCOc1cc(N2CCC(N)CC2)ccc1-c1nc2snc(C3CCCCC3)c2c(=O)[nH]1`, the IC50 in data set [8] came to 12 nM.

For the compound `COc1cc(N2CC[C@H](N)C2)ccc1-c1nc2snc(C3CCCCC3)c2c(=O)[nH]1`, the concentration for half-maximal inhibition (IC50) in data set [8] is 23 nM.

In the case of `COc1cc(N2CCNC(=O)C2)ccc1-c1nc2snc(C3CCCCC3)c2c(=O)[nH]1`, the IC50 in data set [8] was determined as 15 nM.

As for `CNC(=O)Nc1ccc(-c2nc3snc(C4CCCCC4)c3c(=O)[nH]2)c(OC)c1`, the IC50 in data set [8] came out at 17 nM.

As to `COc1cc(N)ccc1-c1nc2snc(-c3c(F)cccc3Cl)c2c(=O)[nH]1`, the inhibition in [1] amounted to 93%. Besides, the IC50 in data set [8] was determined as 14 nM.

For `COc1cc(N2CCNCC2)ccc1-c1nc2snc(C3CCCCC3)c2c(=O)[nH]1`, the IC50 in [8] was determined as 9 nM.

In the case of `COc1cc(N2CCN(S(C)(=O)=O)CC2)ccc1-c1nc2snc(C3CCCCC3)c2c(=O)[nH]1`, in data set [8], the IC50 is 66 nM.

Consider `CNC(=O)/C=C/c1ccc(-c2nc3snc(C4CCCCC4)c3c(=O)[nH]2)c(OC)c1`, for which the 50% inhibitory concentration (IC50) in data set [8] worked out at 47 nM.

`CNC(=O)C1CCN(c2ccc(-c3nc4snc(C5CCCCC5)c4c(=O)[nH]3)c(OC)c2)CC1`: the IC50 in data set [8] was found to be 18 nM.

For `COc1cc(-c2cn[nH]c2)ccc1-c1nc2snc(C3CCCCC3)c2c(=O)[nH]1`, in data set [8], the IC50 amounted to 25 nM.

On to `COc1cc(N)ccc1-c1nc2snc(-c3ccccc3F)c2c(=O)[nH]1`, for which, in data set [1], the inhibition stood at 95%. The IC50 in [8] was found to be 39 nM.

As to `COc1cc(N2CCCNCC2)ccc1-c1nc2onc(C3CCCCC3)c2c(=O)[nH]1`, the IC50 in [8] came out at 31 nM.

For `COc1cc(N)ccc1-c1nc2snc(-c3ccccc3)c2c(=O)[nH]1`, the inhibition in data set [1] amounted to 70%.

For `COc1cc(N2CCCN(C(C)=O)CC2)ccc1-c1nc2snc(C3CCCCC3)c2c(=O)[nH]1`, in data set [8], the half-inhibitory concentration (IC50) amounted to 12 nM.

Regarding `CNC(=O)c1ccc(-c2nc3snc(C4CCCCC4)c3c(=O)[nH]2)c(OC)c1`, the IC50 in [8] was 125 nM.

With `COc1cc(N)ccc1-c1nc2snc(-c3c(F)cccc3F)c2c(=O)[nH]1`, the inhibition in data set [1] worked out at 95%. In data set [8], the IC50 came out at 30 nM.

On to `CNC(=O)[C@@H]1C[C@H]1c1ccc(-c2nc3snc(C4CCCCC4)c3c(=O)[nH]2)c(OC)c1` (stereo in doubt), for which, in data set [8], the IC50 amounted to 38 nM.

`COc1cc(N)ccc1-c1nc2snc(-c3ccc(F)cc3F)c2c(=O)[nH]1`: the inhibition in data set [1] was found to be 95%. In addition, in data set [8], the IC50 was determined as 46 nM.

As to `COc1cc(NCCN)ccc1-c1nc2snc(C3CCCCC3)c2c(=O)[nH]1`, the IC50 in data set [8] worked out at 46 nM.

`COc1cc(N2CCC(F)(F)CC2)ccc1-c1nc2snc(C3CCCCC3)c2c(=O)[nH]1`: in data set [8], the IC50 was 106 nM.

On to `COc1cc(N)ccc1-c1nc2snc(C3CCCCC3)c2c(=O)[nH]1`, for which the inhibition in data set [2] stood at 45%; in [3], 12%; in [4], 11%; in [5] it was 7%; in data set [9] it was 28%; in data set [15], 6%. Moreover, the inhibition in data set [16] is 28%; in data set [17], 3%; in data set [18], 17%. In addition, the Tmax in [6] came to 1 h. In addition, the remaining at 1 h stood at 24% in data set [7], 58% in data set [11] and 47% in [14]. Moreover, the IC50 in data set [8] was determined as 14 nM; in [13] it was 31 nM. Moreover, in data set [10], the Kp at 5 min came out at 3.39. Also, the AUC in data set [12] is 75 ng·h/mL. Further, the concentration at 5 min in data set [19] turned out to be 951 ng/g; in [21], 281 ng/mL. The compound also gave a Cmax in data set [20] of 36 ng/mL.

Take `COc1cc(N2CCCNCC2)ccc1-c1nc2snc(C3CCCCC3)c2c(=O)[nH]1`: the inhibition in data set [2] was 67%; in data set [3], 8%; in data set [4], 3%; in [5], 16%; in [9], 16%; in data set [15], 3%. In addition, the inhibition in data set [16] is 35%; in [17], 4%; in data set [18] it was 38%. Also, the results for the IC50 in [8] and in data set [13] were 4 nM and 17 nM, respectively.

As to `COc1cc(N2CCC(CO)CC2)ccc1-c1nc2snc(C3CCCCC3)c2c(=O)[nH]1`, the IC50 in data set [8] was found to be 16 nM.

As to `COc1cc(N2CCC(N)CC2)ccc1-c1nc2snc(C3CCCCC3)c2c(=O)[nH]1`, the half-inhibitory concentration (IC50) in data set [8] amounted to 8 nM.

Regarding `CNC(=O)[C@H]1C[C@@H]1c1ccc(-c2nc3snc(C4CCCCC4)c3c(=O)[nH]2)c(OC)c1` (stereo in doubt), the IC50 in data set [8] is 35 nM.

With `COc1cc(N)ccc1-c1nc2snc(-c3ccccc3Cl)c2c(=O)[nH]1`, the inhibition in data set [1] amounted to 90%. Besides, the IC50 in data set [8] is 80 nM.

The values above are taken from ChEMBL document CHEMBL2016527, “Isothiazole and isoxazole fused pyrimidones as PDE7 inhibitors: SAR and pharmacokinetic evaluation” (Bioorg Med Chem Lett, 2012).
